Measurements: ChEMBL document CHEMBL4229376, “Optimization of the pharmacokinetic properties of potent anti-trypanosomal triazine derivatives” (Eur J Med Chem, 2018)
Activity calls are given as the source filed them. The calls are words filed in the database; no cut-off is given here.

Tests used:
Mus musculus [1] = assay: Apparent volume of distribution in Swiss mouse infected with Trypanosoma brucei brucei Squib 427 at 25 mg/kg, po administered as single dose after 24 hrs by UPLC/MS/ESI analysis; assay type: ADME, organism-based; conditions: in vivo
[2] = system: Trypanosoma brucei brucei; assay: Antitrypanosomal activity against Trypanosoma brucei brucei Squib 427 infected in Swiss mouse assessed as mouse survival at 50 mg/kg, po bid for 5 days and measured on day 14 post infection; assay type: functional, organism-based
Summary of the method: (§1)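 Acute T. b. brucei mouse infection model. Dosing was PO or IP at 10–50 mg/kg, once (SID) or twice (BID) daily for 5 days after infection, with 3 mice per group. […] Read-outs were mean survival time and survivors on day 14 post infection.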

[3] = Drug metabolism in human plasma assessed as parent compound remaining after 30 mins by UPLC/MS/ESI analysis; assay type: ADME, cell-free; conditions: read-out: Stability
[4] = Drug level in Swiss mouse blood infected with Trypanosoma brucei brucei Squib 427 at 25 mg/kg, po bid for 5 days measured after 2 hrs after last dose by UPLC/MS/ESI analysis; assay type: ADME, organism-based; conditions: whole blood, read-out: Drug uptake
[5] = Tmax in Swiss mouse at 25 mg/kg, po administered as single dose after 24 hrs by UPLC/MS/ESI analysis; assay type: ADME, organism-based; conditions: in vivo
Summary of the method: (§2)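 Mice were given the compound orally as a single dose of either 25 or 50 mg/kg, one group per dose. Plasma concentrations were followed over time up to 24 h, and the pharmacokinetic parameters were derived from the concentration-time profile.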

[6] = Ratio of Cmax in Swiss mouse at 50 mg/kg, po administered as single dose after 24 hrs by LC-MS analysis to IC50 for antitrypanosomal activity against suramin-sensitive Trypanosoma brucei brucei Squib 427 after 72 hrs by resazurin dye-based fluorimetric analysis; assay type: ADME, organism-based; conditions: in vivo
[7] = Drug metabolism in mouse liver microsomes assessed as UGT mediated compound […] by measuring parent compound remaining at 5 uM after 15 mins in presence of UDPGA by UPLC/MS/ESI analysis; assay type: ADME; conditions: 0.25 h
Summary of the method: (§3)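 Metabolic stability was run with mouse liver microsomal fraction (S9) and read as percent parent compound remaining over incubation time. Diclofenac served as the reference compound.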

[8] = Half life in Swiss mouse at 25 mg/kg, po administered as single dose after 24 hrs by UPLC/MS/ESI analysis; assay type: ADME, organism-based; conditions: in vivo; summary of the method: as §2
[9] = Drug uptake in Swiss mouse blood at 25 mg/kg, po administered as single dose after 24 hrs by UPLC/MS/ESI analysis; assay type: ADME, organism-based; conditions: whole blood, read-out: Drug uptake; summary of the method: as §2
[10] = Drug metabolism in mouse liver microsomes assessed as UGT mediated compound […] by measuring parent compound remaining at 5 uM after 30 mins in presence of UDPGA by UPLC/MS/ESI analysis; assay type: ADME; conditions: 0.5 h; summary of the method: as §3
[11] = AUC (0 to >4 hrs) in Swiss mouse infected with Trypanosoma brucei brucei Squib 427 at 25 mg/kg, po administered as single dose by UPLC/MS/ESI analysis; assay type: ADME, organism-based; conditions: in vivo
[12] = Protein binding in 10% FBS in Trypanosoma brucei culture medium at 2 uM after 6 hrs by equilibrium dialysis and LC-MS analysis; assay type: ADME, cell-free, Bos taurus, Serum; conditions: cattle, read-out: PB
[13] = Drug metabolism in human liver microsomes assessed as CYP450 mediated compound […] by measuring parent compound remaining at 5 uM after 30 mins in presence of NADPH by UPLC/MS/ESI analysis; assay type: ADME; conditions: read-out: Stability
[14] = Drug level in Swiss mouse blood infected with Trypanosoma brucei brucei Squib 427 at 25 mg/kg, po bid for 5 days measured after 0.5 hrs after last dose by UPLC/MS/ESI analysis; assay type: ADME, organism-based; conditions: whole blood, read-out: Drug uptake
[15] = Cytotoxicity against human MRC5 SV2 cells after 72 hrs by resazurin dye-based fluorimetric analysis; assay type: cell-based; conditions: MRC-5 SV2, 72 h
[16] = Drug metabolism in mouse liver microsomes assessed as UGT mediated compound […] by measuring parent compound remaining at 5 uM after 60 mins in presence of UDPGA by UPLC/MS/ESI analysis; assay type: ADME; conditions: 1 h; summary of the method: as §3
[17] = Drug metabolism in human liver microsomes assessed as UGT mediated compound […] by measuring parent compound remaining at 5 uM after 60 mins in presence of UDPGA by UPLC/MS/ESI analysis; assay type: ADME; conditions: read-out: Stability
[18] = Protein binding in mouse plasma at 10 uM after 6 hrs by equilibrium dialysis and LC-MS analysis; assay type: ADME, cell-free; conditions: read-out: PPB (converted)
[19] = system: Trypanosoma brucei brucei; assay: Antitrypanosomal activity against Trypanosoma brucei brucei Squib 427 infected in Swiss mouse assessed as mouse survival at 10 mg/kg, ip administered as single dose for 5 days and measured on day 14 post infection; assay type: functional, organism-based; summary of the method: as §1
[20] = Drug uptake in Swiss mouse blood at 50 mg/kg, po administered as single dose after 0.25 hrs by UPLC/MS/ESI analysis; assay type: ADME, organism-based; conditions: whole blood, read-out: Drug uptake; summary of the method: as §2
[21] = Drug level in Swiss mouse blood infected with Trypanosoma brucei brucei Squib 427 at 25 mg/kg, po bid for 5 days measured after 4 hrs after last dose by UPLC/MS/ESI analysis; assay type: ADME, organism-based; conditions: whole blood, read-out: Drug uptake
[22] = system: Trypanosoma brucei brucei; assay: Antitrypanosomal activity against Trypanosoma brucei brucei Squib 427 assessed as reduction in parasite growth at 7 to 14 times IC50 after 48 hrs resazurin dye-based fluorimetric analysis; assay type: functional, organism-based
Summary of the method: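 In vitro time course of T. b. brucei growth in the presence of compound, with parasite growth expressed as % of control.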

[23] = AUC (0 to >4 hrs) in Swiss mouse at 25 mg/kg, po administered as single dose by UPLC/MS/ESI analysis; assay type: ADME, organism-based; conditions: in vivo
Summary of the method: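 Mice in groups received one oral dose of 25 or 50 mg/kg. Plasma concentrations were followed over time up to 24 h, and PK parameters including T1/2 were derived from the concentration–time profile.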

[24] = Protein binding in mouse plasma at 2 uM after 6 hrs by equilibrium dialysis and LC-MS analysis; assay type: ADME, cell-free; conditions: read-out: PPB (converted)
[25] = Drug metabolism in human plasma assessed as parent compound remaining after 1440 mins by UPLC/MS/ESI analysis; assay type: ADME, cell-free; conditions: read-out: Stability
Summary of the method: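 Compound incubated in human plasma for 24 h at 37 °C, and the fraction of parent compound remaining was determined.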

[26] = Protein binding in mouse plasma assessed as drug recovery at 2 uM after 6 hrs by equilibrium dialysis and LC-MS analysis; assay type: ADME, cell-free; conditions: read-out: Drug recovery
Mus musculus [27] = assay: Apparent volume of distribution in Swiss mouse infected with Trypanosoma brucei brucei Squib 427 at 50 mg/kg, po bid for 5 days after 24 hrs by UPLC/MS/ESI analysis; assay type: ADME, organism-based; conditions: in vivo
[28] = Tmax in Swiss mouse infected with Trypanosoma brucei brucei Squib 427 at 25 mg/kg, po administered as single dose after 24 hrs by UPLC/MS/ESI analysis; assay type: ADME, organism-based; conditions: in vivo
[29] = system: Trypanosoma brucei brucei; assay: Antitrypanosomal activity against Trypanosoma brucei brucei Squib 427 infected in Swiss mouse assessed as mean survival days at 50 mg/kg, po administered as single dose for 5 days; assay type: functional
Summary of the method: (§4)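 Acute mouse infection model with T. b. brucei. Dosing ran for 5 days after infection, orally or intraperitoneally, once or twice daily. Groups were 3 mice each, with vehicle-treated infected controls. The read-out was mean survival time in days, plus the number of survivors on day 14 post-infection.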

[30] = Drug uptake in Swiss mouse blood at 50 mg/kg, po administered as single dose after 0.5 hrs by UPLC/MS/ESI analysis; assay type: ADME, organism-based; conditions: whole blood, read-out: Drug uptake; summary of the method: as §2
[31] = Drug uptake in Swiss mouse blood at 50 mg/kg, po administered as single dose after 2 hrs by UPLC/MS/ESI analysis; assay type: ADME, organism-based; conditions: whole blood, read-out: Drug uptake; summary of the method: as §2
[32] = system: Trypanosoma brucei brucei; assay: Antitrypanosomal activity against Trypanosoma brucei brucei Squib 427 infected in Swiss mouse assessed as mean survival days at 25 mg/kg, po bid for 5 days; assay type: functional; summary of the method: as §4

Nc1nc(Nc2ccc(F)cc2)nc(Oc2ccc(F)cc2)n1
Vz (Mus musculus [1]): 13 L | Activity [2]: inactive | remaining at 0.5 h [3]: 91% | concentration at 2 h [4]: 1100 ng/mL | Tmax [5]: 2.3 h | Ratio [6]: 10 | Stability [7]: 97% | half-life [8]: 4.14 h | concentration at 24 h [9]: 50 ng/mL | Stability [10]: 103% | AUC at 4 h [11]: 4710 ng·h/mL | fraction unbound at 6 h, 2 µM [12]: 0.5 to 0.51 | remaining at 0.5 h, 5 µM [13]: 85% | concentration at 0.5 h [14]: 2090 ng/mL | IC50 [15]: > 64 µM | Stability [16]: 101% | remaining at 1 h, 5 µM [17]: 96% | fraction unbound at 6 h, 10 µM [18]: 0.023 | Activity [19]: inactive | concentration at 0.25 h [20]: 1320 ng/mL | concentration at 4 h [21]: 204 ng/mL | Activity [22]: inactive | AUC at 4 h [23]: 13800 ng·h/mL | fraction unbound at 6 h, 2 µM [24]: 0.04 | remaining at 24 h [25]: 87% | recovery at 6 h, 2 µM [26]: 90.2% | Vz (Mus musculus [27]): 10.9 L | Tmax [28]: 0.8 h | MST [29]: 7 days | concentration at 0.5 h [30]: 1780 ng/mL | concentration at 2 h [31]: 1630 ng/mL | MST [32]: 6 days
